# Data from ChEMBL document CHEMBL3875199, “Photodynamic effect of meso-(aryl)porphyrins and meso-(1-methyl-4-pyridinium)porphyrins on HaCaT keratinocytes” (Bioorg Med Chem Lett, 2017).
# Assays:
# [1] = Phototoxicity against human HaCaT cells assessed as cell viability at 1 uM after irradiation with light at 180 J/cm'2 for 30 mins by MTT assay; type: functional; conditions: light or radiation study, 0.5 h, read-out: Activity
# Summary of the method: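 HaCaT screen at 1 µM porphyrin. Light 100 mW/cm² for 30 min (fluence 180 J/cm²). Viability by MTT, given as percent.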
# [2] = Photostability of compound in aqueous media assessed as amount of soret band remaining after irradiation with white light at 100 mW/cm'2 for 30 mins by UV-spectrophotometric analysis; type: physicochemical; conditions: read-out: Stability
# Summary of the method: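 Porphyrin in aqueous medium under white light, 100 mW/cm², sampled at intervals up to 30 min. Soret band absorbance tracked and given as percent remaining of the original.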
# [3] = Induction of singlet oxygen production assessed as amount of DPiBF remaining after irradiation with light at 9 mW/cm'2 for 30 mins by DPiBF photooxidation based spectrophotometric analysis (reference value: 80%); type: physicochemical; conditions: 0.5 h
# Summary of the method: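 Singlet oxygen measured by DPiBF photooxidation in DMF. Light at 9 mW/cm² for 30 min. DPiBF absorbance at 415 nm reported as percent of the starting value.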
# [4] = Phototoxicity against human HaCaT cells assessed as reduction in cell viability after irradiation with white light at 120 J/cm'2 for 20 mins by MTT assay; type: functional, cell-based; conditions: light or radiation study
# Summary of the method: (§1)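 HaCaT PDT at 0.01, 0.03, 0.1, 0.3 and 1 µM porphyrin (untreated control as 0). Light 100 mW/cm² for 20 min (fluence 120 J/cm²). Viability by MTT. IC50 estimated from the roughly linear concentration–viability relationship.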
# [5] = Dark toxicity against human HaCaT cells assessed as reduction in cell viability at >0.1 uM after 24 hrs by MTT assay; type: cell-based
# Summary of the method: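 HaCaT keratinocytes held with porphyrin in the dark for 24 h, no light exposure, over 0.01–1 µM (untreated control as 0). Viability read by MTT.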
# [6] = Phototoxicity against human HaCaT cells assessed as cell viability at 0.01 uM after irradiation with white light at 120 J/cm'2 for 20 mins by MTT assay; type: functional; conditions: light or radiation study, read-out: Activity; summary of the method: as §1
SMILES,remaining at 0.5 h [2],Activity [3],viability at 1 µM [1],IC50 [4],Activity [5],viability at 0.01 µM [6]
C1=Cc2nc1c(-c1ccc3ccccc3c1)c1ccc([nH]1)c(-c1ccc3ccccc3c1)c1nc(c(-c3ccc4ccccc4c3)c3ccc([nH]3)c2-c2ccc3ccccc3c2)C=C1,,25%,100%,,,
C1=Cc2nc1c(-c1ccccc1)c1ccc([nH]1)c(-c1ccccc1)c1nc(c(-c3ccccc3)c3ccc([nH]3)c2-c2ccccc2)C=C1,,,100%,,,
C[n+]1ccc(-c2c3nc(c(-c4cc[n+](C)cc4)c4ccc([nH]4)c(-c4cc[n+](C)cc4)c4nc(c(-c5ccccc5)c5ccc2[nH]5)C=C4)C=C3)cc1.[I-].[I-].[I-],97%,12%,23.9%,67 nM,,
Clc1ccc(-c2c3nc(c(-c4ccc(Cl)cc4)c4ccc([nH]4)c(-c4ccc(Cl)cc4)c4nc(c(-c5ccc(Cl)cc5)c5ccc2[nH]5)C=C4)C=C3)cc1,,,100%,,,
C[n+]1ccc(-c2c3nc(c(-c4ccccc4)c4ccc([nH]4)c(-c4ccccc4)c4nc(c(-c5ccccc5)c5ccc2[nH]5)C=C4)C=C3)cc1.[I-],,13%,29.4%,602 nM,,
Cc1ccc(-c2c3nc(c(-c4ccc(C)cc4)c4ccc([nH]4)c(-c4ccc(C)cc4)c4nc(c(-c5ccc(C)cc5)c5ccc2[nH]5)C=C4)C=C3)cc1,,,100%,,,
C[n+]1ccc(Sc2c(F)c(F)c(-c3c4nc(c(-c5c(F)c(F)c(Sc6cc[n+](C)cc6)c(F)c5F)c5ccc([nH]5)c(-c5c(F)c(F)c(Sc6cc[n+](C)cc6)c(F)c5F)c5nc(c(-c6c(F)c(F)c(Sc7cc[n+](C)cc7)c(F)c6F)c6ccc3[nH]6)C=C5)C=C4)c(F)c2F)cc1.[I-].[I-].[I-].[I-],89%,25%,20.3%,240 nM,,
C[n+]1ccc(-c2c3nc(c(-c4ccccc4)c4nc(c(-c5cc[n+](C)cc5)c5ccc([nH]5)c(-c5ccccc5)c5ccc2[nH]5)C=C4)C=C3)cc1.[I-].[I-],91%,18%,19.5%,136 nM,,
C[n+]1ccc(-c2c3nc(c(-c4ccccc4)c4ccc([nH]4)c(-c4ccccc4)c4nc(c(-c5cc[n+](C)cc5)c5ccc2[nH]5)C=C4)C=C3)cc1.[I-].[I-],92%,20%,23.2%,52.3 nM,Toxic,69%
C[n+]1ccc(-c2c3nc(c(-c4cc[n+](C)cc4)c4ccc([nH]4)c(-c4cc[n+](C)cc4)c4nc(c(-c5cc[n+](C)cc5)c5ccc2[nH]5)C=C4)C=C3)cc1.[I-].[I-].[I-].[I-],98%,22%,26.6%,59 nM,,

# Second part, led by results:
remaining at 0.5 h [2],Activity [3],SMILES,viability at 1 µM [1],IC50 [4],Activity [5],viability at 0.01 µM [6]
91%,24%,O=S(=O)([O-])c1ccc(-c2c3nc(c(-c4ccc(S(=O)(=O)[O-])cc4)c4ccc([nH]4)c(-c4ccc(S(=O)(=O)[O-])cc4)c4nc(c(-c5ccc(S(=O)(=O)[O-])cc5)c5ccc2[nH]5)C=C4)C=C3)cc1.[Na+].[Na+].[Na+].[Na+],76.1%,,,
96%,59%,Nc1ccc(-c2c3nc(c(-c4ccccc4)c4ccc([nH]4)c(-c4ccccc4)c4nc(c(-c5ccccc5)c5ccc2[nH]5)C=C4)C=C3)cc1,100%,,,
97%,28%,COc1ccc(-c2c3nc(c(-c4ccc(OC)cc4)c4ccc([nH]4)c(-c4ccc(OC)cc4)c4nc(c(-c5ccc(OC)cc5)c5ccc2[nH]5)C=C4)C=C3)cc1,100%,,,
97%,28%,O=[N+]([O-])c1ccc(-c2c3nc(c(-c4ccccc4)c4ccc([nH]4)c(-c4ccc([N+](=O)[O-])cc4)c4nc(c(-c5ccccc5)c5ccc2[nH]5)C=C4)C=C3)cc1,95.2%,,,
83%,29%,CC(=O)Oc1ccc(-c2c3nc(c(-c4ccc(OC(C)=O)cc4)c4ccc([nH]4)c(-c4ccc(OC(C)=O)cc4)c4nc(c(-c5ccc(OC(C)=O)cc5)c5ccc2[nH]5)C=C4)C=C3)cc1,100%,,,
96%,33%,O=[N+]([O-])c1ccc(-c2c3nc(c(-c4ccccc4)c4ccc([nH]4)c(-c4ccccc4)c4nc(c(-c5ccccc5)c5ccc2[nH]5)C=C4)C=C3)cc1,92.8%,,,
